According to ChEMBL document CHEMBL1914430, “Synthesis of some new 1,3,5-trisubstituted pyrazolines bearing benzene sulfonamide as anticancer and anti-inflammatory agents” (Bioorg Med Chem Lett, 2011):

Assays:
Type in all cases: functional
786-0 = assay: Anticancer activity against human 786-0 cells after 48 hrs; settings: 786-0, 48 h
Summary of the method: (§1)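 NCI Drug Evaluation Branch 60-cell-line screen across leukemia, melanoma, lung, colon, CNS, ovarian, renal, prostate and breast panels. The incubation period is 48 h. Parameters are derived from dose–response data: GI50 is the concentration giving 50% decrease in net growth, TGI is total growth inhibition, and LC50 is net 50% loss of initial cells. Values beyond the tested range are reported as greater or less than the maximum or minimum concentration.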

A498 = assay: Anticancer activity against human A498 cells after 48 hrs; settings: A498, 48 h; summary of the method: as §1
NCI-H522 = assay: Anticancer activity against human NCI-H522 cells after 48 hrs; settings: NCI-H522, 48 h
Summary of the method: (§2)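 NCI 60-line panel protocol with a 48 h incubation. Per line: GI50 = concentration giving 50% decrease in net cell growth; TGI = total growth inhibition; LC50 = net 50% loss of initial cells. When the level was not reached or was exceeded, the value is given as greater or less than the highest or lowest concentration tested.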

HCT-116 = assay: Anticancer activity against human HCT116 cells after 48 hrs; settings: HCT-116, 48 h; summary of the method: as §1
UO-31 = assay: Anticancer activity against human UO31 cells after 48 hrs; settings: UO-31, 48 h
Summary of the method: (§3)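 NCI ~60 human tumour cell line panel with a 48 h incubation. GI50 is the concentration giving a 50% fall in net growth, TGI gives total growth inhibition, and LC50 gives a net 50% loss of initial cells. An effect not reached or exceeded is reported as greater or less than the highest or lowest concentration tested.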

SK-MEL-28 = assay: Anticancer activity against human SK-MEL-28 cells after 48 hrs; settings: SK-MEL-28, 48 h; summary of the method: as §2
OVCAR-8 = assay: Anticancer activity against human OVCAR8 cells after 48 hrs; settings: OVCAR-8, 48 h; summary of the method: as §2
U-251 = assay: Anticancer activity against human U251 cells after 48 hrs; settings: U-251, 48 h; summary of the method: as §3
Rattus norvegicus = assay: Antiinflammatory activity in Wistar rat assessed as inhibition of carrageenan-induced hind paw edema at 20 mg/kg, po administered 30 mins before carrageenan challenge measured after 3 hrs by plethysmometer
Summary of the method: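 Wistar rats of either sex, 150–175 g, fasted 16 h, n = 6 per group. Compound given orally at 20 mg/kg as a suspension in 1% CMC in water (10 mL/kg); controls got vehicle only. After 30 min, 0.1 mL of 1% carrageenan in saline was injected subplantar into the left hind paw. Paw volume was measured by plethysmometer at 0, 3 and 5 h. Inhibition = (1 − Vt/Vc) × 100, reported as mean ± SEM.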

SK-OV-3 = assay: Anticancer activity against human SKOV3 cells after 48 hrs; settings: SK-OV-3, 48 h; summary of the method: as §2
MOLT-4 = assay: Anticancer activity against human MOLT4 cells after 48 hrs; settings: MOLT-4, 48 h; summary of the method: as §2
T47D = assay: Anticancer activity against human T47D cells after 48 hrs; summary of the method: as §3
NCI-H226 = assay: Anticancer activity against human NCI-H226 cells after 48 hrs; settings: NCI-H226, 48 h; summary of the method: as §2
CAKI-1 = assay: Anticancer activity against human Caki1 cells after 48 hrs; settings: CAKI-1, 48 h; summary of the method: as §1
TK-10 = assay: Anticancer activity against human TK10 cells after 48 hrs; settings: TK-10, 48 h; summary of the method: as §3
SR = assay: Anticancer activity against human SR cells after 48 hrs; summary of the method: as §2
PC-3 = assay: Anticancer activity against human PC3 cells after 48 hrs; settings: PC-3, 48 h; summary of the method: as §2
K562 = assay: Anticancer activity against human K562 cells after 48 hrs; settings: K562, 48 h; summary of the method: as §1
SF-295 = assay: Anticancer activity against human SF295 cells after 48 hrs; settings: SF-295, 48 h; summary of the method: as §2
COLO 205 = assay: Anticancer activity against human COLO205 cells after 48 hrs; settings: COLO 205, 48 h; summary of the method: as §1
LOX IMVI = assay: Anticancer activity against human LOXIMVI cells after 48 hrs; summary of the method: as §1
MDA-MB-231 = assay: Anticancer activity against human MDA-MB-231 cells after 48 hrs; settings: MDA-MB-231, 48 h; summary of the method: as §1
NCI/ADR-RES = assay: Anticancer activity against human NCI/ADR-RES cells after 48 hrs; summary of the method: as §2
HL-60(TB) = assay: Anticancer activity against human HL-60(TB) cells after 48 hrs; settings: HL-60, 48 h
Summary of the method: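 NCI 60-cell-line panel protocol: cells exposed to compound for 48 h. Initial one-dose screen at 10⁻⁵ M. GI50 = concentration giving 50% decrease in net cell growth. TGI = concentration giving total growth inhibition. LC50 = concentration giving net 50% loss of initial cells at the end of incubation. A value not reached or exceeded is reported as greater or less than the highest or lowest concentration tested.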

M14 = assay: Anticancer activity against human M14 cells after 48 hrs; settings: M14, 48 h; summary of the method: as §1
NCI-H322M = assay: Anticancer activity against human NCI-H322M cells after 48 hrs; summary of the method: as §2
OVCAR-5 = assay: Anticancer activity against human OVCAR5 cells after 48 hrs; settings: OVCAR-5, 48 h; summary of the method: as §2
A549 = assay: Anticancer activity against human A549 cells after 48 hrs; settings: A549, 48 h; summary of the method: as §1
[1] = read-out: LC50 (the source's name)

Structure (SMILES): Cc1cc(O)c(C2=NN(c3ccc(S(N)(=O)=O)cc3)C(/C=C/c3ccccc3)C2)cc1Cl (configuration not stated)
- GI50 (786-0): 4.09 µM
- TGI (786-0): 12.5 µM
- CC50 (786-0; [1]): 35.3 µM
- GI50 (A498): 14.9 µM
- TGI (A498): 42.4 µM
- CC50 (A498; [1]): > 100 µM
- GI50 (NCI-H522): 4.62 µM
- LC50 (concentration killing 50% of initial cells) (NCI-H522): 61.8 µM
- TGI (NCI-H522): 19.4 µM
- GI50 (HCT-116): 2.4 µM
- TGI (HCT-116): 14.6 µM
- CC50 (HCT-116; [1]): 38.2 µM
- GI50 (UO-31): 15.2 µM
- TGI (UO-31): 34.9 µM
- CC50 (UO-31; [1]): 79.9 µM
- GI50 (SK-MEL-28): 10.9 µM
- TGI (SK-MEL-28): 23.8 µM
- CC50 (SK-MEL-28; [1]): 52 µM
- GI50 (OVCAR-8): 3.03 µM
- TGI (OVCAR-8): 20.2 µM
- CC50 (OVCAR-8; [1]): 91.7 µM
- GI50 (U-251): 3.79 µM
- TGI (U-251): 15.6 µM
- CC50 (U-251; [1]): 39.5 µM
- inhibition in vivo at 20 mg/kg (Rattus norvegicus): 78.9%
- GI50 (SK-OV-3): 5.52 µM
- TGI (SK-OV-3): 17.9 µM
- CC50 (SK-OV-3; [1]): 42.7 µM
- GI50 (MOLT-4): 17.7 µM
- LC50 (MOLT-4): > 100 µM
- TGI (MOLT-4): 73.7 µM
- GI50 (T47D): 3.38 µM
- TGI (T47D): 14.7 µM
- CC50 (T47D; [1]): 44.5 µM
- GI50 (NCI-H226): 5.21 µM
- TGI (NCI-H226): 19.2 µM
- CC50 (NCI-H226; [1]): 51.8 µM
- GI50 (CAKI-1): 15.3 µM
- LC50 (concentration giving 50% net loss of initial cells) (CAKI-1): > 100 µM
- TGI (CAKI-1): 87.7 µM
- GI50 (TK-10): 14.8 µM
- LC50 (TK-10): 60.7 µM
- TGI (TK-10): 29.9 µM
- GI50 (SR): 12.7 µM
- LC50 (concentration killing 50% of initial cells) (SR): 89.7 µM
- TGI (SR): 33.8 µM
- GI50 (PC-3): 3.15 µM
- TGI (PC-3): 11.5 µM
- CC50 (PC-3; [1]): 34 µM
- GI50 (K562): 11.6 µM
- LC50 (concentration killing 50% of initial cells) (K562): > 100 µM
- TGI (K562): 87.5 µM
- GI50 (SF-295): 2.36 µM
- LC50 (concentration giving net 50% loss of initial cells) (SF-295): 37.3 µM
- TGI (SF-295): 11.9 µM
- GI50 (COLO 205): 10.4 µM
- LC50 (concentration giving net 50% loss of initial cells) (COLO 205): 47 µM
- TGI (COLO 205): 22.1 µM
- GI50 (LOX IMVI): 3.94 µM
- TGI (LOX IMVI): 16.2 µM
- CC50 (LOX IMVI; [1]): 40.3 µM
- GI50 (MDA-MB-231): 4.56 µM
- TGI (MDA-MB-231): 16.3 µM
- CC50 (MDA-MB-231; [1]): 40.8 µM
- GI50 (NCI/ADR-RES): 9.26 µM
- TGI (NCI/ADR-RES): 22.7 µM
- CC50 (NCI/ADR-RES; [1]): 53 µM
- GI50 (HL-60(TB)): 68.3 µM
- LC50 (HL-60(TB)): > 100 µM
- TGI (HL-60(TB)): 100 µM
- GI50 (M14): 6.16 µM
- TGI (M14): 19.3 µM
- CC50 (M14; [1]): 44.2 µM
- GI50 (NCI-H322M): 5.73 µM
- LC50 (net 50% loss of initial cells) (NCI-H322M): > 100 µM
- TGI (NCI-H322M): 27.5 µM
- GI50 (OVCAR-5): 3.18 µM
- LC50 (OVCAR-5): 38.3 µM
- TGI (OVCAR-5): 14.7 µM
- GI50 (A549): 11 µM
- LC50 (net 50% loss of initial cells) (A549): 86 µM
- TGI (A549): 30.8 µM
